Assay results as given in ChEMBL document CHEMBL3259568 (Bioorg Med Chem, 2014).

What was measured:
Mus musculus [1] = test: Acute toxicity in albino mouse assessed as effect on autonomic profile at 2000 mg/kg, po measured for 3 hrs; assay type: organism-based; set-up: dose 2000 mg/kg, route oral; settings: in vivo
Procedure, shortened: (§1)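 OECD guideline test. Albino mice of either sex, 20–25 g, six per group, fasted 24 h with water ad libitum. Compounds suspended in 0.5% aqueous sodium CMC and given orally in increasing doses of 10, 20, 100, 200, 1000 and 2000 mg/kg b.w. Animals watched continuously for 3 h for general behavioural, neurological and autonomic profiles, then every 30 min for 3 h, then up to 24 h or until death.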

Mus musculus [2] = test: Acute toxicity in albino mouse assessed as effect on neurological profile at 2000 mg/kg, po measured for 3 hrs; assay type: organism-based; set-up: dose 2000 mg/kg, route oral; settings: in vivo; procedure, shortened: as §1
Rattus norvegicus [3] = test: Acute antiinflammatory activity in albino rat assessed as inhibition of carrageenan-induced paw edema at 10 mg/kg, po administered 1 hr followed by carrageenan challenge measured at 4 hrs by plethysmometric analysis relative to control; assay type: functional
Procedure, shortened: (§2)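 Male albino rats (170–220 g), fasted ≥12 h with water, six per group. Oral dosing in 0.5% sodium CMC (control 1 ml vehicle), then 1 h later subplantar 0.05 ml of 1% carrageenan into left hind footpad. […] Mean ± SEM, ANOVA/Dunnett.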

Rattus norvegicus [4] = test: Acute antiinflammatory activity in albino rat assessed as inhibition of carrageenan-induced paw edema at 10 mg/kg, po administered 1 hr followed by carrageenan challenge measured at 2 hrs by plethysmometric analysis relative to control; assay type: functional; procedure, shortened: as §2
Mus musculus [5] = test: Acute toxicity in albino mouse assessed as effect on general behavioral profile at 2000 mg/kg, po measured for 3 hrs; assay type: organism-based; set-up: dose 2000 mg/kg, route oral; settings: in vivo; procedure, shortened: as §1
Mus musculus [6] = test: Acute toxicity in albino mouse assessed as mortality at 2000 mg/kg, po measured continuously for 3 hrs followed by every 30 mins for next 3 hrs up to 24 hrs; assay type: organism-based; set-up: dose 2000 mg/kg, route oral; settings: in vivo; procedure, shortened: as §1
[7] = molecular target: T1, Prostaglandin G/H synthase 1 (Ovis aries) (UniProt P05979); test: Inhibition of ovine COX1 peroxidase activity assessed as reduction of PGG2 to PGH2 by measuring oxidized TMPD level at 10 ug/ml by colorimetric assay relative to control
T1 sequence (whole entry): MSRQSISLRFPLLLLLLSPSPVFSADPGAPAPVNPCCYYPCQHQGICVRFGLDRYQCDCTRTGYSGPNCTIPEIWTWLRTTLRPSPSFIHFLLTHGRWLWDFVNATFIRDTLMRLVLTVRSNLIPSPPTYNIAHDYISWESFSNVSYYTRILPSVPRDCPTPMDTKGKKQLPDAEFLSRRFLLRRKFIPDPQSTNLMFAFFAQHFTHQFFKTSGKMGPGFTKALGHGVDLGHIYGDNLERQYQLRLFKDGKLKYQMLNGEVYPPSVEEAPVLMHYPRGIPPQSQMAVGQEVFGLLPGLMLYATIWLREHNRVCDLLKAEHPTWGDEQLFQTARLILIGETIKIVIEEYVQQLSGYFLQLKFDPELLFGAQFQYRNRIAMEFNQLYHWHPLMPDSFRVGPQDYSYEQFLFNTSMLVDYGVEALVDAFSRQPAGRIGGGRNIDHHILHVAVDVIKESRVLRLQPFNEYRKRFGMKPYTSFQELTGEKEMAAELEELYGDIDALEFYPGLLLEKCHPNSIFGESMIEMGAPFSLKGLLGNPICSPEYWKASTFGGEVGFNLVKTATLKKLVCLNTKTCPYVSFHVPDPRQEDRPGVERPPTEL

Mus musculus [8] = test: Analgesic activity in albino mouse assessed as protection against glacial acetic acid-induced writhing at 10 mg/kg, po administered 0.5 hrs followed by glacial acetic acid challenge measured for 15 mins relative to control; assay type: functional
Procedure, shortened: (§3)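 Mice (20–25 g) pre-screened 24 h earlier with i.p. 10 ml/kg 0.6% glacial acetic acid; only responders used. Oral dosing as suspension in 0.5% sodium CMC 30 min before acetic acid challenge. Writhing episodes counted for 15 min; group means versus vehicle control; ANOVA with Dunnett test.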

[9] = molecular target: T2, Prostaglandin G/H synthase 1 (Ovis aries, UniProt P05979); test: Inhibition of ovine COX1 peroxidase activity assessed as reduction of PGG2 to PGH2 by measuring oxidized TMPD level by colorimetric assay
T2 sequence (P05979 whole entry): T1 sequence (whole entry)

Rattus norvegicus [10] = test: Antipyretic activity in albino rat assessed as yeast-induced pyrexia at 135 mg/kg, po measured at 1 hr by telethermometer (reference value: 38.26 degC); assay type: functional
Procedure, shortened: (§4)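 Male albino rats (170–230 g) given s.c. 2.5 ml 20% aqueous baker's yeast; rectal temperature by telethermometer before and at 18 h (taken as 0 h). Rats with 1–2 °C rise, six per group, dosed orally 30 min later (control 1 ml 0.5% sodium CMC). Temperature recorded hourly to 5 h; temperature index = sum of mean changes from 0 h.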

Rattus norvegicus [11] = test: Antipyretic activity in albino rat assessed as yeast-induced pyrexia at 135 mg/kg, po measured at 4 hrs by telethermometer (reference value: 38 degC); assay type: functional; procedure, shortened: as §4
Rattus norvegicus [12] = test: Antipyretic activity in albino rat assessed as decrease in yeast-induced pyrexia by measuring temperature index at 135 mg/kg, po measured over 5 hrs by telethermometer (reference value: 1.04 degC); assay type: functional; procedure, shortened: as §4
Rattus norvegicus [13] = test: Antipyretic activity in albino rat assessed as yeast-induced pyrexia at 135 mg/kg, po measured at 3 hrs by telethermometer (reference value: 38.11 degC); assay type: functional; procedure, shortened: as §4
Rattus norvegicus [14] = test: Antipyretic activity in albino rat assessed as yeast-induced pyrexia at 135 mg/kg, po measured at 2 hrs by telethermometer (reference value: 38.20 degC); assay type: functional; procedure, shortened: as §4
Rattus norvegicus [15] = test: Antipyretic activity in albino rat assessed as yeast-induced pyrexia at 135 mg/kg, po measured at 5 hrs by telethermometer (reference value: 37.89 degC); assay type: functional; procedure, shortened: as §4
Rattus norvegicus [16] = test: Ulcerogenic activity in albino rat stress model assessed as ulcer index at 10 mg/kg, po after 7 hrs; assay type: toxicity, organism-based; set-up: dose 10 mg/kg, route oral; settings: in vivo
Procedure, shortened: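 Albino rats of either sex (170–250 g), six per group, starved 48 h with water, dosed orally 10 mg/kg in sodium CMC; killed 7 h later. Stomach opened along greater curvature and everted; lesions counted in five size classes (pinpoint to >4 mm) to give ulcer index, reported as min–max range.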

Rattus norvegicus [17] = test: Acute antiinflammatory activity in albino rat assessed as inhibition of carrageenan-induced paw edema at 13.5 mg/kg, po administered 1 hr followed by carrageenan challenge measured at 4 hrs by plethysmometric analysis relative to control; assay type: functional; procedure, shortened: as §2
Rattus norvegicus [18] = test: Acute antiinflammatory activity in albino rat assessed as inhibition of carrageenan-induced paw edema at 13.5 mg/kg, po administered 1 hr followed by carrageenan challenge measured at 2 hrs by plethysmometric analysis relative to control; assay type: functional; procedure, shortened: as §2
Mus musculus [19] = test: Analgesic activity in albino mouse assessed as protection against glacial acetic acid-induced writhing at 19.5 mg/kg, po administered 0.5 hrs followed by glacial acetic acid challenge measured for 15 mins relative to control; assay type: functional; procedure, shortened: as §3
Rattus norvegicus [20] = test: Antipyretic activity in albino rat assessed as yeast-induced pyrexia at 10 mg/kg, po measured at 2 hrs by telethermometer (reference value: 38.20 degC); assay type: functional; procedure, shortened: as §4
Rattus norvegicus [21] = test: Antipyretic activity in albino rat assessed as yeast-induced pyrexia at 10 mg/kg, po measured at 1 hr by telethermometer (reference value: 38.26 degC); assay type: functional; procedure, shortened: as §4
Rattus norvegicus [22] = test: Antipyretic activity in albino rat assessed as decrease in yeast-induced pyrexia by measuring temperature index at 10 mg/kg, po measured over 5 hrs by telethermometer (reference value: 1.04 degC); assay type: functional; procedure, shortened: as §4
Rattus norvegicus [23] = test: Antipyretic activity in albino rat assessed as yeast-induced pyrexia at 10 mg/kg, po measured at 3 hrs by telethermometer (reference value: 38.11 degC); assay type: functional; procedure, shortened: as §4
Rattus norvegicus [24] = test: Antipyretic activity in albino rat assessed as yeast-induced pyrexia at 10 mg/kg, po measured at 5 hrs by telethermometer (reference value: 37.89 degC); assay type: functional; procedure, shortened: as §4
Rattus norvegicus [25] = test: Antipyretic activity in albino rat assessed as yeast-induced pyrexia at 10 mg/kg, po measured at 4 hrs by telethermometer (reference value: 38 degC); assay type: functional; procedure, shortened: as §4

SMILES | Activity (Mus musculus [1]) | Activity (Mus musculus [2]) | inhibition in vivo at 10 mg/kg (Rattus norvegicus [3]) [%] | inhibition in vivo at 10 mg/kg (Rattus norvegicus [4]) [%] | Activity (Mus musculus [5]) | Activity (Mus musculus [6]) | inhibition [7] [%] | Activity (Mus musculus [8]) [%] | IC50 [9] [µM] | UI (Rattus norvegicus [16]) | also measured
CN(Cn1nc(Cc2ccccc2Nc2c(Cl)cccc2Cl)oc1=S)c1ccccc1 | Non-toxic | Non-toxic | 41 | 41.8 | Non-toxic | Non-toxic | – | – | – | – | –
S=c1oc(Cc2ccccc2Nc2c(Cl)cccc2Cl)nn1CN1CCCCC1 | Non-toxic | Non-toxic | 45.9 | 48.3 | Non-toxic | Non-toxic | 30.9 | 74.1 | > 50 | – | –
CC(=O)Nc1ccc(O)cc1 [ACETAMINOPHEN] | – | – | – | – | – | – | – | – | – | – | T (Rattus norvegicus [10]): 38.4 °C; T (Rattus norvegicus [11]): 37.3 °C; T (Rattus norvegicus [12]): 6.7 °C; T (Rattus norvegicus [13]): 37.6 °C; T (Rattus norvegicus [14]): 38 °C; T (Rattus norvegicus [15]): 37 °C
O=C(O)Cc1ccccc1Nc1c(Cl)cccc1Cl [DICLOFENAC] | – | – | – | – | – | – | – | – | – | 5.5 | inhibition in vivo at 13.5 mg/kg (Rattus norvegicus [17]): 66.2%; inhibition in vivo at 13.5 mg/kg (Rattus norvegicus [18]): 65.5%; Activity (Mus musculus [19]): 79.3%
CC(=O)Oc1ccccc1C(=O)O [ASPIRIN] | – | – | – | – | – | – | – | – | – | 4.7 | –
S=c1oc(Cc2ccccc2Nc2c(Cl)cccc2Cl)nn1CNC1CCCCC1 | Non-toxic | Non-toxic | 67.5 | 65.9 | Non-toxic | Non-toxic | 19.6 | 77.6 | > 50 | 3.6 | T (Rattus norvegicus [20]): 37.69 °C; T (Rattus norvegicus [21]): 37.98 °C; T (Rattus norvegicus [22]): 4.38 °C; T (Rattus norvegicus [23]): 37.03 °C; T (Rattus norvegicus [24]): 36.78 °C; T (Rattus norvegicus [25]): 37.79 °C
CN1CCN(Cn2nc(Cc3ccccc3Nc3c(Cl)cccc3Cl)oc2=S)CC1 | Non-toxic | Non-toxic | 64.5 | 65.1 | Non-toxic | Non-toxic | 35.2 | 77.6 | > 50 | 2.3 | T (Rattus norvegicus [20]): 37.94 °C; T (Rattus norvegicus [21]): 37.72 °C; T (Rattus norvegicus [22]): 2.81 °C; T (Rattus norvegicus [23]): 37.8 °C; T (Rattus norvegicus [24]): 37.2 °C; T (Rattus norvegicus [25]): 37.44 °C
